Source: ChEMBL document CHEMBL4014329, “Selective Inhibition of Escherichia coli RNA and DNA Topoisomerase I by Hoechst 33258 Derived Mono- and Bisbenzimidazoles” (J Med Chem, 2017)
≈ marks a conversion by molar mass, not a printed value. Calls of active or inactive are those of the source. The rule behind the calls is not given here.

How the values were obtained:
Citrobacter freundii = assay: Antibacterial activity against Citrobacter freundii 4747CFAA after 24 hrs by microbroth dilution method; type: functional
Outline: (§1)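 Microbroth dilution per CLSI guidelines. Organisms grown in Mueller−Hinton broth at 37 °C with shaking to log phase, pelleted, resuspended in 0.85% saline to OD625 0.1. Final inoculum 5 × 10^5 CFU/mL; triplicate; 24 h at 37 °C. OD625 read; MIC = lowest concentration completely inhibiting growth versus untreated controls.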

Shigella flexneri = assay: Antibacterial activity against Shigella flexneri 2457NR517 after 24 hrs by microbroth dilution method; type: functional; conditions: 2457NR517, 24 h
Outline: (§2)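 Mueller-Hinton broth cultures grown at 37 °C with shaking to log phase, pelleted, resuspended in 0.85% saline to OD625 0.1. Broth microdilution per CLSI guidelines, final inoculum 5 × 10^5 CFU/mL, in triplicate, 24 h at 37 °C. Growth read as OD625. MIC is the lowest concentration giving complete growth inhibition versus untreated controls.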

Escherichia coli [1] = assay: Antibacterial activity against Escherichia coli ATCC 25922 after 24 hrs by microbroth dilution method; type: functional; conditions: ATCC 25922, 24 h; outline: as §1
Staphylococcus aureus [2] = assay: Antibacterial activity against methicillin-resistant Staphylococcus aureus 33591 after 24 hrs by microbroth dilution method; type: functional; conditions: Staphylococcus aureus, 33591, 24 h; outline: as §2
Escherichia coli [3] = assay: Inhibition of Escherichia coli RNA topoisomerase-1 using circular RNA as substrate 10 uM after 1.5 hrs by SDS-PAGE analysis
Outline: (§3)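 10 nM E. coli topoisomerase I premixed with reaction buffer and inhibitor diluted in DMSO, then circular RNA substrate added; 1.5 h incubation. Stopped with proteinase K/SDS/EDTA buffer. Trefoil RNA knot product separated from circular substrate on 15% TBE−urea gels and detected by phosphorimaging. DMSO-only control included.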

[4] = Binding affinity to dA60.dT60 B-DNA duplex (unknown origin) assessed as change in melting temperature at 10 uM by UV-vis spectrophotometric analysis
Outline: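 UV melting of dA60·dT60 at 1 μM/duplex with compound at 10 μM. Buffer 10 mM sodium cacodylate, 0.1 mM EDTA, 100 mM NaCl, pH 7.0; duplex pre-annealed from 95 °C. Compound stocks in DMSO diluted into buffer. Heating at 0.2 °C/min, monitored at 260 nm, points every 1.0 °C; Tm taken from derivatives.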

Escherichia coli [5] = assay: Inhibition of Escherichia coli DNA gyrase using relaxed plasmid pBAD-GFPuv as substrate after 30 mins by agarose gel electrophoresis
Staphylococcus aureus [6] = assay: Antibacterial activity against methicillin-resistant Staphylococcus aureus A960649 after 24 hrs by microbroth dilution method; type: functional; conditions: A960649, 24 h; outline: as §2
DNA topoisomerase 1 = biological target: T1, DNA topoisomerase 1 (Homo sapiens, UniProt P11387); assay: Inhibition of human DNA topoisomerase 1 using plasmid pBAD-GFPuv as substrate after 30 mins by agarose gel electrophoresis
T1 sequence (P11387 whole entry): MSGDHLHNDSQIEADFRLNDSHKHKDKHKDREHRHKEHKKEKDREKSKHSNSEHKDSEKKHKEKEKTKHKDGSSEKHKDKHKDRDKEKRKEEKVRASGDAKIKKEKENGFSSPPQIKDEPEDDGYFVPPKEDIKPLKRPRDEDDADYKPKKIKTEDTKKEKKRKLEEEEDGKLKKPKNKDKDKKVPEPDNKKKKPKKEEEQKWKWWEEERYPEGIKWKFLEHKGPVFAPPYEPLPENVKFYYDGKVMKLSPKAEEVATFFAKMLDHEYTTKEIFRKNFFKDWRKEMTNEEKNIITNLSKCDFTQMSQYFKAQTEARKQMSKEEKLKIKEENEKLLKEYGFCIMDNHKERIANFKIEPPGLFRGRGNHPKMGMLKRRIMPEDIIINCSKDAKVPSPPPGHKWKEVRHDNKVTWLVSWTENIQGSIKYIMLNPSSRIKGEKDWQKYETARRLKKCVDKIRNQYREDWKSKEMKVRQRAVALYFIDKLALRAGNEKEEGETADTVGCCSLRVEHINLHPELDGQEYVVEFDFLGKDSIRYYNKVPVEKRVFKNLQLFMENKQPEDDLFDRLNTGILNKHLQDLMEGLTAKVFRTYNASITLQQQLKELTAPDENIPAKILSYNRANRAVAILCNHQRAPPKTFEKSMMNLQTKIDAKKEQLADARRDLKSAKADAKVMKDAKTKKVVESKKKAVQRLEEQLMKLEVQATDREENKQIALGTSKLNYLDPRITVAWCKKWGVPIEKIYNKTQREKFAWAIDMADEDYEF

Enterococcus faecium = assay: Antibacterial activity against Enterococcus faecium BM4105RF after 24 hrs by microbroth dilution method; type: functional; outline: as §2
[7] = test system: Staphylococcus epidermidis; assay: Antibacterial activity against Staphylococcus epidermidis ATCC 12384 after 24 hrs by microbroth dilution method; type: functional; conditions: ATCC 12384, 24 h; outline: as §1
Staphylococcus aureus [8] = assay: Antibacterial activity against Staphylococcus aureus ATCC 33591 after 24 hrs by microbroth dilution method; type: functional; conditions: ATCC 33591, 24 h; outline: as §1
[9] = Binding affinity to dA60.dT60 B-DNA duplex (unknown origin) assessed as induction of biphasic transition at <5 uM by UV-vis spectrophotometric analysis
[10] = Inhibition of Escherichia coli DNA topoisomerase 1 using plasmid pBAD-GFPuv as substrate after 15 mins by agarose gel electrophoresis
Outline: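 E. coli topoisomerase I at 6 nM relaxing 150 ng supercoiled pBAD-GFPuv. 15 min at 37 °C, phenol-stopped, 1% agarose gel, ethidium stain. IC50 is the concentration leaving 50% DNA supercoiled; three independent determinations.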

Escherichia coli [11] = assay: Antibacterial activity against Escherichia coli K-12 after 24 hrs by microbroth dilution method; type: functional; conditions: K-12, 24 h; outline: as §1
Acinetobacter baumannii = assay: Antibacterial activity against Acinetobacter baumannii ATCC 19606 after 24 hrs by microbroth dilution method; type: functional; conditions: ATCC 19606 = CIP 70.34 = JCM 6841, 24 h; outline: as §1
[12] = Cytotoxicity against human PCS-201-010 cells after 48 hrs by SRB assay; type: cell-based; conditions: PCS-201-010, 48 h
Outline: (§4)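 Cells cultured per ATCC protocols, seeded and grown 24 h (37 °C, 5% CO2), then treated in triplicate at final 20, 10, 5, 2.5, 1.25, 0.625 and 0.0625 μM for 48 h. Fixed with cold TCA (16% final, 4 °C, 1 h), stained with SRB in 1% acetic acid, dye solubilized in 10 mM Tris base, A560 read. IC50 derived; study in duplicate.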

Klebsiella pneumoniae = assay: Antibacterial activity against Klebsiella pneumoniae NR15410 after 24 hrs by microbroth dilution method; type: functional; conditions: NR15410, 24 h; outline: as §1
Enterobacter cloacae = assay: Antibacterial activity against Enterobacter cloacae ATCC 13047 after 24 hrs by microbroth dilution method; type: functional; conditions: ATCC 13047, 24 h; outline: as §1
Pseudomonas aeruginosa = assay: Antibacterial activity against Pseudomonas aeruginosa ATCC 27853 after 24 hrs by microbroth dilution method; type: functional; conditions: ATCC 27853, 24 h; outline: as §1
DU-145 = assay: Cytotoxicity against human DU145 cells after 48 hrs by SRB assay; type: cell-based; conditions: for IC50: Homo sapiens, DU-145, 48 h; outline: as §4
Staphylococcus aureus [13] = assay: Antibacterial activity against Staphylococcus aureus ATCC 29213 after 24 hrs by microbroth dilution method; type: functional; conditions: ATCC 29213, 24 h; outline: as §1
Enterococcus faecalis = assay: Antibacterial activity against Enterococcus faecalis ATCC 29212 after 24 hrs by microbroth dilution method; type: functional; conditions: ATCC 29212, 24 h; outline: as §1
Escherichia coli [14] = assay: Inhibition of Escherichia coli RNA topoisomerase 1 using circular RNA as substrate up to 50 uM after 1.5 hrs by SDS-PAGE analysis; outline: as §3
[15] = Inhibition of human DNA topoisomerase 2 using plasmid pBAD-GFPuv as substrate after 30 mins by agarose gel electrophoresis
Outline: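 Compound at 5–50 μM final, 30 min at 37 °C. Phenol extraction, 1% agarose electrophoresis, ethidium stain. IC50 = concentration at which 50% of DNA remains (−) supercoiled.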

Escherichia coli [16] = assay: Inhibition of Escherichia coli RNA topoisomerase 1 using circular RNA as substrate up to 80 uM after 1.5 hrs by SDS-PAGE analysis
Outline: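 E. coli topoisomerase I (10 nM) premixed in reaction buffer with inhibitor diluted in DMSO, then circular RNA substrate added; 1.5 h. DMSO-only control included. Final inhibitor 2.5 to 80 μM. Stopped with proteinase K/SDS/EDTA. Trefoil RNA knot product resolved from substrate on 15% TBE-urea gels and detected by autoradiography.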

Structure (SMILES) | MIC (Citrobacter freundii) [µg/mL] | MIC (Shigella flexneri) [µg/mL] | MIC (Escherichia coli [1]) [µg/mL] | MIC (Staphylococcus aureus [2]) [µg/mL] | inhibition (Escherichia coli [3]) | ΔTm [4] [°C] | MIC (Staphylococcus aureus [6]) [µg/mL] | IC50 (DNA topoisomerase 1) [µM] | MIC (Enterococcus faecium) [µg/mL] | MIC [7] [µg/mL] | MIC (Staphylococcus aureus [8]) [µg/mL] | Activity [9] | IC50 [10] [µM] | MIC (Escherichia coli [11]) [µg/mL] | MIC (Acinetobacter baumannii) [µg/mL] | MIC (Klebsiella pneumoniae) [µg/mL] | MIC (Enterobacter cloacae) [µg/mL] | MIC (Pseudomonas aeruginosa) [µg/mL] | MIC (Staphylococcus aureus [13]) [µg/mL] | MIC (Enterococcus faecalis) [µg/mL] | other results
C#CCOCCCCCCCCCCCCOc1ccc(-c2nc3ccc(-c4nc5ccc(N6CCN(C)CC6)cc5[nH]4)cc3[nH]2)cc1 | > 32 | > 32 | 16 (≈ 24.7 µM) | > 32 | Active | 1.2 | > 32 | > 50 | ≥ 32 | > 32 | 16 to 32 (≈ 24.7 to 49.5 µM) | Active | 4 | 16 (≈ 24.7 µM) | > 32 | > 32 | > 32 | 16 (≈ 24.7 µM) | 16 to 32 (≈ 24.7 to 49.5 µM) | 16 to 32 (≈ 24.7 to 49.5 µM) | inhibition (Escherichia coli [5]): inactive; IC50 [12]: > 10 µM; IC50 (DU-145): > 10 µM
CN1CCN(c2ccc3nc(-c4ccc(OCc5cn(CCCCN=[N+]=[N-])nn5)cc4)[nH]c3c2)CC1 | > 32 | > 32 | 16 (≈ 32.9 µM) | > 32 | – | 0.5 | > 32 | > 50 | > 32 | > 32 | 16 (≈ 32.9 µM) | Active | 21.5 | 16 (≈ 32.9 µM) | > 32 | > 32 | > 32 | 16 (≈ 32.9 µM) | 16 to 32 (≈ 32.9 to 65.8 µM) | 16 to 32 (≈ 32.9 to 65.8 µM) | inhibition (Escherichia coli [14]): inactive
C#CCOc1ccc(-c2nc3ccc(-c4nc5ccc(N6CCN(C)CC6)cc5[nH]4)cc3[nH]2)cc1 | 4 (≈ 8.65 µM) | 1 to 2 (≈ 2.16 to 4.32 µM) | 8 (≈ 17.3 µM) | – | – | – | 1 to 2 (≈ 2.16 to 4.32 µM) | – | 1 to 2 (≈ 2.16 to 4.32 µM) | 1 to 2 (≈ 2.16 to 4.32 µM) | – | – | – | – | > 32 | > 32 | 32 (≈ 69.2 µM) | 16 (≈ 34.6 µM) | – | – | inhibition (Escherichia coli [14]): inactive; inhibition (Escherichia coli [5]): inactive; Activity (DU-145; human, du-145, 48 h): Toxic
C#CCOCCCCCCCCCCOc1ccc(-c2nc3ccc(-c4nc5ccc(N6CCN(C)CC6)cc5[nH]4)cc3[nH]2)cc1 | > 32 | > 32 | > 32 | > 32 | Active | 5.6 | > 32 | > 50 | > 32 | > 32 | > 32 | Active | 12.2 | 2 to 4 (≈ 3.23 to 6.46 µM) | > 32 | > 32 | > 32 | 16 to 32 (≈ 25.9 to 51.7 µM) | > 32 | 16 to 32 (≈ 25.9 to 51.7 µM) | IC50 [15]: > 50 µM; IC50 (DU-145): > 10 µM
CCOc1ccc2nc3cc(N)ccc3c(N)c2c1 | – | – | – | – | – | – | – | – | – | – | – | – | – | – | – | – | – | – | – | – | inhibition (Escherichia coli [16]): inactive
